Measurements taken from ChEMBL document CHEMBL3244402, “Branched-chain analogues of luteinizing hormone-releasing hormone” (1978).
Activity calls are given as the source filed them. No cut-off for these calls is given here. Square brackets hold non-standard residues; d marks the D form. Peptide text beside a SMILES is read from it. pGlu = O=C1CC[C@@H](C(=O)O)N1

Assays:
Rattus norvegicus [1] = test: In vivo inhibition of LH-RH receptor in immature rat assessed as inhibition of LH-RH-stimulated luteinizing hormone release in serum at 300 ug, sc administered 1 hr prior to LH-RH addition measured after 30 mins relative to vehicle-treated control; assay type: functional
Summary of the method: (§1)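 Immature male rats received 300 μg peptide sc in 20% propylene glycol-saline, or vehicle alone. Synthetic LH-RH (200 ng) or saline was injected at the same time or later, over a 4-h period. Blood was taken 30 min after LH-RH. Serum LH and FSH were measured by radioimmunoassay (double antibody for LH), and percent inhibition of serum gonadotropin was calculated.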

Rattus norvegicus [2] = test: In vivo inhibition of LH-RH receptor in immature rat assessed as inhibition of LH-RH-stimulated luteinizing hormone release in serum at 300 ug, sc administered 4 hrs prior to LH-RH addition measured after 30 mins relative to vehicle-treated control; assay type: functional; summary of the method: as §1
Rattus norvegicus [3] = test: In vivo inhibition of LH-RH receptor in immature rat assessed as inhibition of LH-RH-stimulated follicle-stimulating hormone release in serum at 300 ug, sc administered 1 hr prior to LH-RH addition measured after 30 mins relative to vehicle-treated control; assay type: functional; summary of the method: as §1
Rattus norvegicus [4] = test: In vivo inhibition of LH-RH receptor in immature rat assessed as inhibition of LH-RH-stimulated follicle-stimulating hormone release in serum at 300 ug, sc administered 4 hrs prior to LH-RH addition measured after 30 mins relative to vehicle-treated control; assay type: functional; summary of the method: as §1
Rattus norvegicus [5] = test: Antiovulatory activity in Sprague-Dawley rat at 1 mg, sc administered at 12 pm on proestrous day relative to vehicle-treated control; assay type: functional
Summary of the method: (§2)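 Adult female SD rats (~200 g), 14 h light/10 h dark, with vaginal smears checked daily from 14 days after arrival. Only rats with at least two successive regular 4-day cycles were used. Peptide was given sc in propylene glycol-saline on the proestrous afternoon. Rats were killed the next day and oviducts inspected for ova. Read-out was % inhibition of ovulation and ova count (±SE) in ovulating rats.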

Rattus norvegicus [6] = test: Antiovulatory activity in Sprague-Dawley rat at 1.5 mg, sc administered at 9 am on proestrous day relative to vehicle-treated control; assay type: functional
Rattus norvegicus [7] = test: Antiovulatory activity in Sprague-Dawley rat at 1.5 mg, sc administered at 12 pm on proestrous day relative to vehicle-treated control; assay type: functional; summary of the method: as §2
Rattus norvegicus [8] = test: In vivo activation of LH-RH receptor in immature rat assessed as release of follicle-stimulating hormone relative to control; assay type: functional
Summary of the method: (§3)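 Immature male rats were injected sc with agonist, LH-RH or saline and followed over 0.25–4 h, with blood sampled at intervals. Serum LH was measured by double antibody radioimmunoassay and FSH by radioimmunoassay, against NIH-LH-S17 and NIAMD-rat-FSH-RP1 standards.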

Rattus norvegicus [9] = test: In vivo activation of LH-RH receptor in immature rat assessed as release of luteinizing hormone relative to control; assay type: functional; summary of the method: as §3
Rattus norvegicus [10] = test: In vivo activation of LH-RH receptor in immature rat assessed as release of luteinizing hormone in serum at 50 ng, sc measured over 4 hrs by double antibody radioimmunoassay; assay type: functional, organism-based; summary of the method: as §3
Rattus norvegicus [11] = test: In vivo activation of LH-RH receptor in immature rat assessed as release of follicle-stimulating hormone in serum at 50 ng, sc measured over 4 hrs by radioimmunoassay; assay type: functional, organism-based; summary of the method: as §3
Rattus norvegicus [12] = test: In vivo inhibition of LH-RH receptor in immature rat assessed as inhibition of LH-RH-stimulated luteinizing hormone release in serum at 300 ug, sc administered 0.5 hrs prior to LH-RH addition measured after 30 mins relative to vehicle-treated control; assay type: functional; summary of the method: as §1
Rattus norvegicus [13] = test: In vivo inhibition of LH-RH receptor in immature rat assessed as inhibition of LH-RH-stimulated luteinizing hormone release in serum at 300 ug, sc administered 2 hrs prior to LH-RH addition measured after 30 mins relative to vehicle-treated control; assay type: functional; summary of the method: as §1

Structure (SMILES) | inhibition (INH) (Rattus norvegicus [1]) | inhibition (INH) (Rattus norvegicus [2]) | inhibition (INH) (Rattus norvegicus [3]) | inhibition (INH) (Rattus norvegicus [4]) | inhibition (INH) (Rattus norvegicus [5]) | also measured
CC(C)C[C@H](NC(=O)[C@@H](CCCCNC(=O)[C@H](Cc1ccc(O)cc1)NC(=O)[C@H](CO)NC(=O)[C@@H](Cc1c[nH]c2ccccc12)NC(=O)[C@@H](Cc1ccccc1)NC(=O)[C@@H]1CCC(=O)N1)NC(=O)[C@H](Cc1ccc(O)cc1)NC(=O)[C@H](CO)NC(=O)[C@@H](Cc1c[nH]c2ccccc12)NC(=O)[C@@H](Cc1ccccc1)NC(=O)[C@@H]1CCC(=O)N1)C(=O)N[C@@H](CCCNC(=N)N)C(=O)N1CCC[C@H]1C(=O)NCC(N)=O | 62% | 47% | 43% | 41% | 73% | inhibition (INH) (Rattus norvegicus [6]): 50%
CC(=O)Oc1ccccc1C(=O)NCCCC[C@@H](NC(=O)[C@H](Cc1ccc(O)cc1)NC(=O)[C@H](CO)NC(=O)[C@@H](Cc1c[nH]c2ccccc12)NC(=O)[C@@H](Cc1ccccc1)NC(=O)[C@@H]1CCC(=O)N1)C(=O)N[C@@H](CC(C)C)C(=O)N[C@@H](CCCNC(=N)N)C(=O)N1CCC[C@H]1C(=O)NCC(N)=O | 57% | 18% | 23% | 13% |  | inhibition (INH) (Rattus norvegicus [7]): 11%
CC(C)C[C@H](NC(=O)[C@@H](CCCCN)NC(=O)[C@H](Cc1ccc(O)cc1)NC(=O)[C@H](CO)NC(=O)[C@@H](Cc1c[nH]c2ccccc12)NC(=O)[C@@H](Cc1ccccc1)NC(=O)[C@@H]1CCC(=O)N1)C(=O)N[C@@H](CCCNC(=N)N)C(=O)N1CCC[C@H]1C(=O)NCC(N)=O ([pGlu][dF][dW]SY[dK]LRPG-NH2) | 36% | 38% | 37% | 18% | 0% | 
CC(C)C[C@H](NC(=O)[C@@H](CCCCN)NC(=O)[C@H](Cc1ccc(O)cc1)NC(=O)[C@H](CO)NC(=O)[C@H](Cc1c[nH]c2ccccc12)NC(=O)[C@H](Cc1cnc[nH]1)NC(=O)[C@@H]1CCC(=O)N1)C(=O)N[C@@H](CCCNC(=N)N)C(=O)N1CCC[C@H]1C(=O)NCC(N)=O |  |  |  |  |  | Activity (Rattus norvegicus [8]): 300%; Activity (Rattus norvegicus [9]): 300%
CC(C)C[C@H](NC(=O)CNC(=O)[C@H](Cc1ccc(O)cc1)NC(=O)[C@H](CO)NC(=O)[C@H](Cc1c[nH]c2ccccc12)NC(=O)[C@H](Cc1cnc[nH]1)NC(=O)[C@@H]1CCC(=O)N1)C(=O)N[C@@H](CCCNC(=N)N)C(=O)N1CCC[C@H]1C(=O)NCC(N)=O |  |  |  |  |  | Activity (Rattus norvegicus [10]): Active; Activity (Rattus norvegicus [11]): Active
CC(C)C[C@H](NC(=O)[C@@H](Cc1ccccc1)NC(=O)[C@H](Cc1ccc(O)cc1)NC(=O)[C@H](CO)NC(=O)[C@@H](Cc1c[nH]c2ccccc12)NC(=O)[C@@H](Cc1ccccc1)NC(=O)[C@@H]1CCC(=O)N1)C(=O)N[C@@H](CCCNC(=N)N)C(=O)N1CCC[C@H]1C(=O)NCC(N)=O | 84% | 52% | 65% | 77% | 83% | inhibition (INH) (Rattus norvegicus [6]): 67%
CC(C)C[C@H](NC(=O)[C@@H](CCCCNC(=O)c1ccccc1)NC(=O)[C@H](Cc1ccc(O)cc1)NC(=O)[C@H](CO)NC(=O)[C@@H](Cc1c[nH]c2ccccc12)NC(=O)[C@@H](Cc1ccccc1)NC(=O)[C@@H]1CCC(=O)N1)C(=O)N[C@@H](CCCNC(=N)N)C(=O)N1CCC[C@H]1C(=O)NCC(N)=O |  | 0% |  |  | 11% | inhibition (INH) (Rattus norvegicus [12]): 76%; inhibition (INH) (Rattus norvegicus [13]): 40%
COc1ccc2c(c1)c(CC(=O)NCCCC[C@@H](NC(=O)[C@H](Cc1ccc(O)cc1)NC(=O)[C@H](CO)NC(=O)[C@@H](Cc1c[nH]c3ccccc13)NC(=O)[C@@H](Cc1ccccc1)NC(=O)[C@@H]1CCC(=O)N1)C(=O)N[C@@H](CC(C)C)C(=O)N[C@@H](CCCNC(=N)N)C(=O)N1CCC[C@H]1C(=O)NCC(N)=O)c(C)n2C(=O)c1ccc(Cl)cc1 | 7% | 0% | 0% | 0% |  | inhibition (INH) (Rattus norvegicus [7]): 0%
